Activity calls are given as the source filed them. The calls are words filed in the database; no cut-off is given here.
Key:
A549 [1] = assay: Binding affinity to human TERT promoter DNA sequence in human A549 cells assessed as telomere restriction fragment length at 0.8 uM after 30 days by TeloTAGGG-based chemiluminescence assay (reference value: 3.6 kb); assay type: cell-based
How it was run: (§1)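 Genomic DNA from A549 cells kept long-term with 0.4 or 0.8 μM compound (medium changed every 3 days, replated every 6 days). DNA isolated with DNAzol. 2 µg digested with RsaI/HinfI, run on 0.8% agarose, Southern-blotted, hybridized with DIG-labeled telomeric probe, anti-DIG alkaline phosphatase, chemiluminescence. Mean TRF = Σ(ODi)/Σ(ODi/Li).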

A549 [2] = assay: Cytotoxicity against human A549 cells assessed as reduction in colony formation incubated for 24 days followed by subculturing in compound-free medium measured after 14 days by crystal violet staining method; assay type: functional, cell-based
How it was run: (§2)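 A549 cells from the long-term culture (0.4 or 0.8 μM, medium changed every 3 days, replated every 6 days) were collected on the stated day. 2×10^3 cells seeded per 10-cm dish, fed every 4-5 days. Colonies stained with crystal violet after 14 days and counted; expressed as % of control. Controls under 25 colonies excluded. Three independent experiments.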

A549 [3] = assay: Cytotoxicity against human A549 cells assessed as colony formation at 0.8 uM incubated for 6 days followed by subculturing in compound-free medium measured after 14 days by crystal violet staining method relative to control; assay type: functional; how it was run: as §2
A549 [4] = assay: Antiproliferative activity against human A549 cells assessed as effect on population doubling at 0.4 uM up to 42 days; assay type: functional, cell-based
How it was run: (§3)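 A549 cells (1.5×10^5) seeded in RPMI 1640 + 10% FBS with 0.4 or 0.8 μM perylene or medium only. Medium changed every 3 days. Every 6 days, at confluence, cells were trypsinized, counted by hemocytometer and replated at 1.5×10^5. Population doublings n = (log Pn − log P0)/log 2, cumulated against time. Three independent experiments.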

A549 [5] = assay: Binding affinity to human TERT promoter DNA sequence in human A549 cells assessed as telomere restriction fragment length at 0.4 uM after 6 days by TeloTAGGG-based chemiluminescence assay (reference value: 3.6 kb); assay type: cell-based; how it was run: as §1
A549 [6] = assay: Antiproliferative activity against human A549 cells assessed as decrease in cell viability at 0.4 uM after 42 days; assay type: functional, cell-based; how it was run: as §3
Homo sapiens [7] = organism: Homo sapiens; assay: Binding affinity to human TERT2 5'-GGGGGCTGGGCCGGGGACCCGGGAGGGGTCGGGACGGGGCGGGG-3' DNA assessed as induction of intramolecular G-quadruplex formation at 4 uM after 10 hrs by PAGE analysis
How it was run: (§4)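 FAM-labeled G-rich strand (2 µM) and complementary C-rich strand (2 µM) with compound in 10 mM Tris-HCl pH 7.4, 100 mM KCl. Heated to 95 °C for 5 min, slowly cooled to 55 °C, held 10 h, then cooled to 4 °C. Duplex vs G-quadruplex resolved on 16% native PAGE with 50 mM KCl (4 °C, 350 V, 10 h) and fluorescence-imaged.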

A549 [8] = assay: Binding affinity to human TERT promoter DNA sequence in human A549 cells assessed as decrease in TERT mRNA expression at 6 uM after 24 hrs by semi-quantitative PCR analysis relative to control; assay type: cell-based; parameters: scale not given: the % may be the effect or the level left
How it was run: (§5)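 A549 cells (3.0×10^5) grown 24 h in RPMI 1640 + 10% FBS at 37 °C, 5% CO2, then exposed to compound for 24 h. Total RNA by Trizol, reverse transcribed, hTERT amplified with specific primers. Semi-quantitative and real-time SYBR Green PCR (45 cycles), standard-curve method, normalized to GAPDH. Three independent experiments.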

A549 [9] = assay: Binding affinity to human TERT promoter DNA sequence in human A549 cells assessed as telomere restriction fragment length at 0.4 uM after 54 days by TeloTAGGG-based chemiluminescence assay (reference value: 3.6 kb); assay type: cell-based; how it was run: as §1
[10] = Binding affinity to TSG4 primer DNA (unknown origin) assessed as inhibition of telomerase-mediated extension of primer […] by fluorescence-based TRAP assay
How it was run: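 Cell-free TRAP. Compound preincubated with TSG4 primer in telomerase buffer (20 mM Tris-HCl pH 7.4, 1.5 mM MgCl2, 63 mM KCl, 1 mM EGTA, 200 µM dNTPs) at 37 °C for 2 h. Crude telomerase (50 ng) from telomerase-transfected HEK293T added, 30 °C for 30 min. Compound removed by phenol-chloroform, products ethanol-precipitated, PCR with FAM-tagged primer, 8% native PAGE, phosphoimaging. IC50 ± SD from three experiments.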

A549 [11] = assay: Binding affinity to human TERT promoter DNA sequence in human A549 cells assessed as inhibition of telomerase-mediated MTS primer extension after 24 hrs by fluorescence-based TRAP assay; assay type: cell-based
How it was run: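 A549 cells exposed to compound for 24 h, lysed in CHAPS buffer, protein measured by Bradford. 6 µg lysate protein used as telomerase source in fluorescent TRAP with MTS primer (no G-quadruplex motif), with no phenol-chloroform step. FAM-primer PCR, native PAGE, fluorescence quantified. Mean ± SD of three experiments.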

A549 [12] = assay: Cytotoxicity against human A549 cells assessed as colony formation at 0.8 uM incubated for 24 days followed by subculturing in compound-free medium measured after 14 days by crystal violet staining method relative to control; assay type: functional; how it was run: as §2
A549 [13] = assay: Binding affinity to human TERT promoter DNA sequence in human A549 cells assessed as telomere restriction fragment length at 0.4 uM after 24 days by TeloTAGGG-based chemiluminescence assay (reference value: 3.6 kb); assay type: cell-based; how it was run: as §1
Homo sapiens [14] = organism: Homo sapiens; assay: Binding affinity to human telomeric 5'-AGATAGTTAGGGTTAGGGTTAGGGTTAGGGTT-3' DNA assessed as induction of intramoleculsr G-quadruplex formation after 10 hrs by PAGE analysis; how it was run: as §4
A549 [15] = assay: Cytotoxicity against human A549 cells assessed as colony formation at 0.4 uM incubated for 54 days followed by subculturing in compound-free medium measured after 14 days by crystal violet staining method relative to control; assay type: functional; how it was run: as §2
A549 [16] = assay: Antiproliferative activity against human A549 cells assessed as cell division arrest at 0.8 uM measured on day 36; assay type: functional, cell-based; how it was run: as §3
A549 [17] = assay: Binding affinity to human TERT promoter DNA sequence in human A549 cells assessed as decrease in TERT mRNA expression after 24 hrs by semi-quantitative PCR analysis; assay type: cell-based; how it was run: as §5
A549 [18] = assay: Binding affinity to human TERT promoter DNA sequence in human A549 cells assessed as telomere restriction fragment length at 0.8 uM after 6 days by TeloTAGGG-based chemiluminescence assay (reference value: 3.6 kb); assay type: cell-based; how it was run: as §1
Homo sapiens [19] = organism: Homo sapiens; assay: Binding affinity to human TERT2 5'-GGGGGCTGGGCCGGGGACCCGGGAGGGGTCGGGACGGGGCGGGG-3' DNA assessed as induction of intermolecular G-quadruplex formation at 8 to 32 uM after 10 hrs by PAGE analysis; how it was run: as §4
A549 [20] = assay: Antiproliferative activity against human A549 cells assessed as decrease in population doubling at 0.8 uM after 18 days; assay type: functional, cell-based; how it was run: as §3
A549 [21] = assay: Cytotoxicity against human A549 cells assessed as colony formation at 0.4 uM incubated for 24 days followed by subculturing in compound-free medium measured after 14 days by crystal violet staining method relative to control; assay type: functional; how it was run: as §2
A549 [22] = assay: Induction of senescence in human A549 cells assessed as cell enlargement at 0.4 uM incubated for 54 days followed by subculturing on compound-free medium measured after 48 hrs by fluorescence microscopic analysis; assay type: functional, cell-based
How it was run: (§6)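 A549 cells from the long-term treatment replated and grown 48 h. Fixed in 2% formaldehyde/0.2% glutaraldehyde for 5 min at RT. Stained overnight with 1 mg/ml X-gal in pH 6 citrate/phosphate buffer with 5 mM ferro/ferricyanide, 150 mM NaCl, 2 mM MgCl2. Enlarged blue cells scored by microscopy.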

A549 [23] = assay: Induction of senescence in human A549 cells assessed as increase in beta-galactosidase activity at 0.4 uM incubated for 54 days followed by subculturing on compound-free medium measured after 48 hrs by fluorescence microscopic analysis; assay type: functional, cell-based; how it was run: as §6
A549 [24] = assay: Antiproliferative activity against human A549 cells assessed as decrease in population doubling at 0.4 uM after 42 days; assay type: functional, cell-based; how it was run: as §3
A549 [25] = assay: Cytotoxicity against human A549 cells assessed as colony formation at 0.4 uM incubated for 6 days followed by subculturing in compound-free medium measured after 14 days by crystal violet staining method relative to control; assay type: functional; how it was run: as §2
A549 [26] = assay: Binding affinity to human TERT promoter DNA sequence in human A549 cells assessed as telomere restriction fragment length at 0.8 uM after 18 days by TeloTAGGG-based chemiluminescence assay (reference value: 3.6 kb); assay type: cell-based; how it was run: as §1
Homo sapiens [27] = organism: Homo sapiens; assay: Binding affinity to human TERT1 5'-AAGGGGAGGGGCTGGGAGGGCCCGGA-3' DNA assessed as induction of intramoleculsr G-quadruplex formation after 10 hrs by PAGE analysis; how it was run: as §4

Activity (Homo sapiens [7]): Active | IC50 [10]: 800 nM | inhibition [10]: Dose-dependent effect | Activity (Homo sapiens [14]): Dose-dependent effect | Activity (Homo sapiens [19]): Active | Activity (Homo sapiens [27]): Dose-dependent effect
SMILES: CCN(CC)CCN1C(=O)c2ccc3c4cccc5c(N6CCNCC6)ccc(c6ccc(c2c36)C1=O)c54
Activity (A549 [1]): 3.2 kilobase | Activity (A549 [2]): Dose-dependent effect | Activity (A549 [3]): 100% | Activity (A549 [4]): inactive | Activity (A549 [5]): 3.6 kilobase | Activity (A549 [6]): inactive | Activity (A549 [8]): 37% | Activity (A549 [9]): 2.9 kilobase | Activity (A549 [11]): Dose-dependent effect | Activity (A549 [12]): 35% | Activity (A549 [13]): 3.5 kilobase | Activity (A549 [15]): 60% | Activity (A549 [16]): Active | Activity (A549 [17]): Dose-dependent effect | Activity (A549 [18]): 3.6 kilobase | Activity (A549 [20]): Active | Activity (A549 [21]): 73% | Activity (A549 [22]): Active | Activity (A549 [23]): Active | Activity (A549 [24]): Active | Activity (A549 [25]): 100% | Activity (A549 [26]): 3.5 kilobase

From ChEMBL document CHEMBL2331390, “Telomere shortening and cell senescence induced by perylene derivatives in A549 human lung cancer cells” (Bioorg Med Chem, 2013)
